Test results: ChEMBL document CHEMBL1134691, “3-Phenyl-5-acyloxymethyl-2H,5H-furan-2-ones: synthesis and biological activity of a novel group of potential antifungal drugs” (2001)
Values after ≈ are worked out from the molar mass of the structure shown.

How the values were obtained:
[1] = tested on: Lichtheimia corymbifera; assay: In vitro inhibition of Absidia corymbifera 272 growth for 24 hours.; format: functional
Summary of the method: (§1)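 Filamentous isolates tested by microdilution per NCCLS M27-A in RPMI 1640 plus L-glutamine, buffered with 0.165 M MOPS to pH 7.0. Final inoculum 5 × 10^3 cfu/mL. Compounds in DMSO (final ≤2%), 2-fold series over 1000–0.24 µmol/L. Plates held at 35 °C and read visually after 24 and 48 h. MIC taken as 80% inhibition of control growth; determined twice in duplicate.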

[2] = tested on: Lichtheimia corymbifera; assay: In vitro inhibition of Absidia corymbifera 272 growth for 48 hours.; format: functional; settings: Lichtheimia corymbifera, 48 h; read-out: MIC; summary of the method: as §1
[3] = tested on: Pichia kudriavzevii; assay: Inhibition of Candida krusei ATCC 6258 growth for 24 hours in vitro.; format: functional
Summary of the method: (§2)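 NCCLS M27-A broth microdilution in RPMI 1640 with L-glutamine and 0.165 M MOPS, pH 7.0. Isolates kept on Sabouraud dextrose agar. Inoculum 5 × 10^3 cfu/mL final. Compounds were diluted in DMSO (≤2% final) and tested in 2-fold dilutions of 1000–0.24 µmol/L. Incubation at 35 °C, OD540 read at 24 and 48 h. MIC = 80% growth inhibition versus control; assays run twice in duplicate.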

[4] = tested on: Pichia kudriavzevii; assay: Inhibition of Candida krusei ATCC 6258 growth for 48 hours in vitro.; format: functional; summary of the method: as §2
[5] = tested on: Pichia kudriavzevii; assay: Inhibition of Candida krusei E28 growth for 24 hours in vitro.; format: functional; settings: Pichia kudriavzevii, 24 h; read-out: MIC; summary of the method: as §2
[6] = tested on: Pichia kudriavzevii; assay: Inhibition of Candida krusei E28 growth for 48 hours in vitro.; format: functional; summary of the method: as §2
[7] = tested on: Aspergillus fumigatus; assay: Inhibition of Aspergillus fumigatus 231 growth for 48 hours in vitro.; format: functional; settings: Aspergillus fumigatus, 48 h; read-out: MIC; summary of the method: as §1
[8] = tested on: Clavispora lusitaniae; assay: Inhibition of Candida lusitaniae 2446/I growth for 24 hours in vitro.; format: functional; settings: Clavispora lusitaniae, 24 h; read-out: MIC; summary of the method: as §2
[9] = tested on: Clavispora lusitaniae; assay: Inhibition of Candida lusitaniae 2446/I growth for 48 hours in vitro.; format: functional; settings: Clavispora lusitaniae, 48 h; read-out: MIC; summary of the method: as §2
[10] = tested on: Candida parapsilosis; assay: Inhibition of Candida parapsilosis ATCC 22019 growth for 24 hours in vitro.; format: functional; settings: Lodderomyces parapsilosis, ATCC 22019, 24 h; read-out: MIC; summary of the method: as §2
[11] = tested on: Candida parapsilosis; assay: Inhibition of Candida parapsilosis ATCC 22019 growth for 48 hours in vitro.; format: functional; settings: Lodderomyces parapsilosis, ATCC 22019, 48 h; read-out: MIC; summary of the method: as §2
[12] = tested on: Candida albicans; assay: Inhibition of Candida albicans ATCC 44859 growth for 24 hours in vitro.; format: functional; settings: Candida albicans, ATCC 44859, 24 h; read-out: MIC; summary of the method: as §2
[13] = tested on: Candida albicans; assay: Inhibition of Candida albicans ATCC 44859 growth for 48 hours in vitro.; format: functional; settings: Candida albicans, ATCC 44859, 48 h; read-out: MIC; summary of the method: as §2
[14] = tested on: Candida albicans; assay: Inhibition of Candida albicans ATCC 90028 for 24 hours in vitro.; format: functional; settings: Candida albicans, ATCC 90028, 24 h; read-out: MIC; summary of the method: as §2
[15] = tested on: Candida albicans; assay: Inhibition of Candida albicans ATCC 90028 for 48 hours in vitro.; format: functional; settings: Candida albicans, ATCC 90028, 48 h; read-out: MIC; summary of the method: as §2
[16] = tested on: Nakaseomyces glabratus; assay: Inhibition of Candida glabrata 20/I growth for 24 hours in vitro.; format: functional; summary of the method: as §2
[17] = tested on: Nakaseomyces glabratus; assay: Inhibition of Candida glabrata 20/I growth for 48 hours in vitro.; format: functional; summary of the method: as §2
[18] = tested on: Candida tropicalis; assay: Inhibition of Candida tropicalis 156 growth for 24 hours in vitro.; format: functional; settings: Candida tropicalis, 24 h; read-out: MIC; summary of the method: as §2
[19] = tested on: Trichosporon beigelii; assay: Inhibition of Trichosporon beigelli 1188 for 24 hours in vitro.; format: functional; settings: Trichosporon beigelii, 24 h; read-out: MIC
Summary of the method: (§3)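 Microdilution following NCCLS M27-A. Medium: RPMI 1640 with L-glutamine, 0.165 M MOPS, pH 7.0. Final inoculum 5 × 10^3 cfu/mL. Compounds dissolved in DMSO, final ≤2%, serially halved from 1000 to 0.24 µmol/L. Incubated at 35 °C and read at 24 and 48 h. MIC defined as 80% inhibition of control growth; run twice in duplicate.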

[20] = tested on: Trichosporon beigelii; assay: Inhibition of Trichosporon beigelli 1188 for 48 hours in vitro.; format: functional; settings: Trichosporon beigelii, 48 h; read-out: MIC; summary of the method: as §3
[21] = Inhibition of Trichophyton mentagrophytes 445 growth for 72 hours in vitro.; format: functional, Arthroderma benhamiae; settings: Trichophyton benhamiae, 72 h; read-out: MIC
Summary of the method: (§4)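 Dermatophyte grown in MOPS-buffered (0.165 M, pH 7.0) RPMI 1640 containing L-glutamine, in an M27-A microdilution format. Inoculum 5 × 10^3 cfu/mL final. Compounds from DMSO stocks (≤2% final), 2-fold dilutions 1000–0.24 µmol/L. Incubated at 35 °C, growth judged visually at 72 and 120 h. MIC endpoint is 80% inhibition relative to control; measured twice in duplicate.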

[22] = Inhibition of Trichophyton mentagrophytes 445 growth for 120 hours in vitro.; format: functional, Arthroderma benhamiae; settings: Trichophyton benhamiae, 120 h; read-out: MIC; summary of the method: as §4
[23] = tested on: Aspergillus fumigatus; assay: Inhibition of Aspergillus fumigatus 231 growth for 24 hours in vitro.; format: functional; settings: Aspergillus fumigatus, 24 h; read-out: MIC; summary of the method: as §1
[24] = tested on: Candida tropicalis; assay: Inhibition of Candida tropicalis 156 growth for 48 hours in vitro.; format: functional; summary of the method: as §2
[25] = Lichtheimia corymbifera, 24 h, read-out: MIC
[26] = Pichia kudriavzevii, ATCC 6258, 24 h, read-out: MIC
[27] = Pichia kudriavzevii, ATCC 6258, 48 h, read-out: MIC
[28] = Pichia kudriavzevii, 48 h, read-out: MIC
[29] = Nakaseomyces glabratus, 24 h, read-out: MIC
[30] = Nakaseomyces glabratus, 48 h, read-out: MIC
[31] = Candida tropicalis, 48 h, read-out: MIC

Row | Structure (SMILES) | MIC [1, 25] | MIC [2] | MIC [3, 26] | MIC [4, 27] | MIC [5] | MIC [6, 28] | MIC [7] | MIC [8] | MIC [9] | MIC [10] | MIC [11] | MIC [12] | MIC [13] | MIC [14] | MIC [15] | MIC [16, 29] | MIC [17, 30] | MIC [18] | MIC [19] | MIC [20] | other results
1 | OC(Cn1cncn1)(Cn1cncn1)c1ccc(F)cc1F [FLUCONAZOLE] | > 128 µM | > 128 µM | 32 µM (≈ 9.8 µg/mL) | 64 µM (≈ 19.6 µg/mL) | 16 µM (≈ 4.9 µg/mL) | 32 µM (≈ 9.8 µg/mL) | > 128 µM | 1 µM (≈ 0.306 µg/mL) | 1 µM (≈ 0.306 µg/mL) | 2 µM (≈ 0.613 µg/mL) | 4 µM (≈ 1.23 µg/mL) | 0.25 µM (≈ 0.0766 µg/mL) | 0.5 µM (≈ 0.153 µg/mL) | 0.25 µM (≈ 0.0766 µg/mL) | 1 µM (≈ 0.306 µg/mL) | 4 µM | 16 µM | 0.5 µM (≈ 0.153 µg/mL) | 1 µM (≈ 0.306 µg/mL) | 2 µM (≈ 0.613 µg/mL) | MIC [21]: 8 µM (≈ 2.45 µg/mL); MIC [22]: 16 µM (≈ 4.9 µg/mL); MIC [23]: > 128 µM; MIC [24, 31]: > 128 µM
2 | CC(=O)OCC1C=C(c2ccc(Br)cc2)C(=O)O1 (stereo unspecified) | 7.81 µM (≈ 2.43 µg/mL) | 15.6 µM (≈ 4.86 µg/mL) | 3.91 µM (≈ 1.22 µg/mL) | 7.81 µM (≈ 2.43 µg/mL) | 3.91 µM (≈ 1.22 µg/mL) | 7.81 µM (≈ 2.43 µg/mL) | 3.91 µM (≈ 1.22 µg/mL) | 1.95 µM (≈ 0.607 µg/mL) | 3.91 µM (≈ 1.22 µg/mL) | 7.81 µM (≈ 2.43 µg/mL) | 7.81 µM (≈ 2.43 µg/mL) | < 0.98 µM | 1.95 µM (≈ 0.607 µg/mL) | 1.95 µM (≈ 0.607 µg/mL) | 3.91 µM (≈ 1.22 µg/mL) | 0.98 µM | 1.95 µM | 7.81 µM (≈ 2.43 µg/mL) | 3.91 µM (≈ 1.22 µg/mL) | 7.81 µM (≈ 2.43 µg/mL) | MIC [21]: 1.95 µM (≈ 0.607 µg/mL); MIC [22]: 1.95 µM (≈ 0.607 µg/mL); MIC [23]: 0.98 µM (≈ 0.305 µg/mL); MIC [24, 31]: 15.6 µM (≈ 4.86 µg/mL)
3 | C[C@@H]1[C@H](O)[C@@H](C)/C=C/C=C/C=C/C=C/C=C/C=C/C=C/[C@H](O[C@@H]2O[C@H](C)[C@@H](O)[C@H](N)[C@@H]2O)C[C@@H]2O[C@](O)(C[C@@H](O)C[C@@H](O)[C@H](O)CC[C@@H](O)C[C@@H](O)CC(=O)O[C@H]1C)C[C@H](O)[C@H]2C(=O)O [AMPHOTERICIN B] | 2.16 µM (≈ 2 µg/mL) | 2.16 µM (≈ 2 µg/mL) | 2.16 µM (≈ 2 µg/mL) | 4.33 µM (≈ 4 µg/mL) | 2.16 µM (≈ 2 µg/mL) | 4.33 µM (≈ 4 µg/mL) | 0.54 µM (≈ 0.499 µg/mL) | 2.16 µM (≈ 2 µg/mL) | 2.16 µM (≈ 2 µg/mL) | 2.16 µM (≈ 2 µg/mL) | 2.16 µM (≈ 2 µg/mL) | 1.08 µM (≈ 0.998 µg/mL) | 1.08 µM (≈ 0.998 µg/mL) | 2.16 µM (≈ 2 µg/mL) | 2.16 µM (≈ 2 µg/mL) | – | – | – | – | – | MIC [16]: 2 µg/mL; MIC [17]: 2 µg/mL
4 | CC(C)(C)C(=O)OCC1C=C(c2ccc(Cl)c(Cl)c2)C(=O)O1 (stereo in doubt; (-)2c) | – | 62.5 µM (≈ 21.5 µg/mL) | – | – | 7.81 µM (≈ 2.68 µg/mL) | – | 7.81 µM (≈ 2.68 µg/mL) | 3.91 µM (≈ 1.34 µg/mL) | 7.81 µM (≈ 2.68 µg/mL) | 7.81 µM (≈ 2.68 µg/mL) | 15.6 µM (≈ 5.36 µg/mL) | 1.95 µM (≈ 0.669 µg/mL) | 3.91 µM (≈ 1.34 µg/mL) | 3.91 µM (≈ 1.34 µg/mL) | 7.81 µM (≈ 2.68 µg/mL) | – | – | – | – | – | MIC [1]: 5.36 uM l-1; MIC [3]: 2.68 uM l-1; MIC [4]: 10.73 uM l-1; MIC [6]: 5.36 uM l-1; MIC [24]: 5.36 uM l-1
5 | CC(=O)N1CCN(c2ccc(OCC3COC(Cn4ccnc4)(c4ccc(Cl)cc4Cl)O3)cc2)CC1 (stereo unspecified) [KETOCONAZOLE] | 31.2 µM (≈ 16.6 µg/mL) | 31.2 µM (≈ 16.6 µg/mL) | 1.96 µM (≈ 1.04 µg/mL) | 1.96 µM (≈ 1.04 µg/mL) | 3.91 µM (≈ 2.08 µg/mL) | 3.91 µM (≈ 2.08 µg/mL) | 15.6 µM (≈ 8.31 µg/mL) | 0.056 µM (≈ 0.0298 µg/mL) | 0.11 µM (≈ 0.0585 µg/mL) | 0.11 µM (≈ 0.0585 µg/mL) | 0.11 µM (≈ 0.0585 µg/mL) | 0.11 µM (≈ 0.0585 µg/mL) | 0.11 µM (≈ 0.0585 µg/mL) | < 0.056 µM | < 0.056 µM | – | – | – | – | – | –
